Rce1 inh: yeast Rce1p protease inhibitors, primary screen, biochemical, fluorescence, cell-free homogeneous. CAAX prenyl protease 2 (Saccharomyces cerevisiae (strain ATCC 204508 / S288c)), Q03530. yeast membranes, quenched prenylated peptide cleavage fluorescence. calls only. 290,000 compounds, 0.27% hits. AID 2563, 2010;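 active means fall in fluorescence gain of 50% or more versus controls, with final raw signal at or below 3038400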
Target sequence (Q03530 whole entry, looked up): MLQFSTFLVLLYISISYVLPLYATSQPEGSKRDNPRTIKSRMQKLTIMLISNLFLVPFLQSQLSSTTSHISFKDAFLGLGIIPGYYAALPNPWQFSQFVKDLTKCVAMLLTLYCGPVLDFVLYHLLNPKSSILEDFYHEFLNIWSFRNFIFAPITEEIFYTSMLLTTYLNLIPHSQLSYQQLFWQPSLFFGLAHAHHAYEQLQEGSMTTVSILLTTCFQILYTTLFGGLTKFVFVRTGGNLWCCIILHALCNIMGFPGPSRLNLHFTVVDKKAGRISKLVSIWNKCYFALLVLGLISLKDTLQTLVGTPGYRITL
CAL PDZ FP-1: untagged CAL PDZ binding inhibitors, primary screen, biochemical, fluorescence polarization, HTS; Golgi-associated PDZ and coiled-coil motif-containing protein (Homo sapiens), Q9HD26; purified CAL PDZ, TMR-peptide fluorescence polarization, 1 h; inhibition, % at 24.9 µM; 300,000 compounds, 0.92% hits; AID 602252, 2012;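 active means mean inhibition of at least 30% with at least half of replicates also reaching 30%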
AI-2 QS mod: Vibrio harveyi AI-2 quorum sensing modulators, primary screen, JMH597 strain, luminescence/OD600 ratio. Vibrio harveyi JMH597 AI-2 luminescence/OD600 ratio, 9 h; active compounds read low; strain lacks LuxN and CqsS sensors; 0 = neutral-control median. activity change, % at 7.5 µM. 300,000 compounds, 0.4% hits; in the data active means activity change below about -75%, passing the limit was not always enough;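 further: luminescence divided by OD600 gain over 9 h not by final OD600 alone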
CAL PDZ FP-2: CAL PDZ peptide-binding inhibitors, primary screen, biochemical, fluorescence polarization, Cer-tagged CAL PDZ, HTS; Golgi-associated PDZ and coiled-coil motif-containing protein (Homo sapiens), Q9HD26; purified CAL PDZ, TMR-peptide fluorescence polarization, 1 h; inhibition, % at 20 µM; 330,000 compounds, 0.02% hits; AID 504414, 2011;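 active means highest replicate inhibition of at least 40%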
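Read-out basis: mP drop reported as inhibition | Assay system: Tagged CAL PDZ protein CerCALP, purified | Benchmarks: Unlabelled peptide for full inhibition, DMSO wells as neutral | Schedule: 1 h incubation at room temperature before polarization reading | Buffer or medium: Sodium phosphate/NaCl buffer pH 7.4 with TCEP, IgG, Thesit | Doses: Single point, 20 µM | Measured by: Fluorescence polarization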
ARNT TACC3 PPI: disruptors of ARNT/TACC3 protein interaction, primary screen, biochemical, AlphaScreen, single concentration. inhibition, % at 9.99 µM. 390,000 compounds, 0.66% hits. AlphaScreen His-ARNT PAS-B/GST-TACC3 binding, luminescence; TACC3 fragment carries E629A point mutation. AID 623870, 2012. Transforming acidic coiled-coil-containing protein 3 (Homo sapiens), Q9Y6A5;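 active means mean inhibition of replicates at least 50% and at least half of replicates each reaching 50%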
Of the large screens only hits and unclear results are named; the others gave an inactive call. The list is not random: actives were taken first. Their share in the collection is about 1.7%.

COc1ccc(NCC(=O)Nc2ccc(C#N)cc2)cc1Cl	none (no result: CAL PDZ FP-1)
O=C(O)CCN(Cc1ccccc1)S(=O)(=O)c1ccc(Cl)cc1F	none
CCN(C(=O)COC(=O)c1cn(-c2ccccc2)nc1-c1ccccc1)C1CCS(=O)(=O)C1 (centres undefined)	Rce1 inh active
O=C(CSc1ccc2nnc(-c3ccccc3)n2n1)NCc1ccco1	none
CN(/C=C/c1c([N+](=O)[O-])c(=O)n(C)c(=O)n1C)c1ccccc1	CAL PDZ FP-1 86.2, ARNT TACC3 PPI active
COCCNc1c2c(nc3c(-c4ccccc4)c(C)nn13)CCCC2	none (no result: CAL PDZ FP-1)
NC(=S)N/N=C\c1ccccc1OCc1ccccc1	none
CC(C)(C)N(NC(=O)Nc1ccc(Cl)c(Cl)c1)C(=O)c1ccccc1	none
COC(=O)/C=C/c1c(C)[nH]c(=O)[nH]c1=O	none
C[C@H](CO)N1C[C@H](C)[C@@H](CN(C)Cc2ccccn2)Oc2cc(-c3ccncc3)ccc2S1(=O)=O	none (no result: Rce1 inh, CAL PDZ FP-1, AI-2 QS mod, CAL PDZ FP-2)
C=C(C)Cn1c(Sc2nc3ccccc3[nH]2)nc2c1c(=O)[nH]c(=O)n2C	CAL PDZ FP-1 35
CC(=O)c1cnc2nc(SCc3ccc(Cl)cc3)nn2c1C	CAL PDZ FP-1 178 (no result: CAL PDZ FP-2)
Cc1cc(NC(=O)CN(C)S(=O)(=O)c2cccc(Cl)c2)no1	CAL PDZ FP-1 112.5
Cc1noc(C)c1COc1ccc(CC(=O)NCCc2ccccc2)cc1	CAL PDZ FP-1 108
Cc1nnc(NC(=O)CSc2nc3c(c(=O)n2CCc2ccccc2)SC(C)C3)s1 (centres undefined)	none (no result: CAL PDZ FP-1)
COc1ccc(-c2ccnc3[nH]n(-c4ccccc4)c(=O)c23)cc1	CAL PDZ FP-1 60
O=C(C[C@@H]1C[C@@H]2c3cc(NC(=O)c4ccc5c(c4)OCO5)ccc3O[C@@H]2[C@H](CO)O1)NCCN1CCCCC1	none (no result: Rce1 inh, CAL PDZ FP-1, AI-2 QS mod, CAL PDZ FP-2)
Cc1cccc(C(=O)NCC(=O)NC(C)CCc2ccccc2)c1 (centres undefined)	CAL PDZ FP-1 32
Cc1ccc(NC(=O)CCCc2ccccc2)c([N+](=O)[O-])c1	CAL PDZ FP-1 33 (no result: CAL PDZ FP-2)
Oc1ccccc1-c1cc(-c2ccccc2)n[nH]1	none (no result: Rce1 inh, AI-2 QS mod)
COc1ccc(NC(=O)CNc2cccc(C#N)c2)cc1Cl	AI-2 QS mod -80
COC(=O)c1cn(NC(=O)c2cnccn2)c(=O)c2ccccc12	ARNT TACC3 PPI 63
COc1ccc(C(=O)CCC(C)(C)[N+](=O)[O-])cc1OC	CAL PDZ FP-1 33.0
S=c1[nH]nc(-c2ccccn2)n1/N=C/c1cccs1	ARNT TACC3 PPI 59 (no result: CAL PDZ FP-1)
Cc1ccccc1NC(=O)Cn1cnc2c(oc3ccccc32)c1=O	none
Oc1ccccc1-c1cc(-c2ccc(F)cc2)n[nH]1	CAL PDZ FP-1 34
O=C(C=Cc1ccc2c(c1)OCO2)OCC=Cc1ccc2c(c1)OCO2	CAL PDZ FP-1 53 (no result: Rce1 inh, AI-2 QS mod)
O=C(CCSc1nnc(-c2ccncc2)o1)Nc1cccc2ccccc12	none
COc1cc(-n2ccnc2SC)c(Cl)cc1Cl	CAL PDZ FP-1 53.6
O=C(Nc1cccc2ccccc12)c1ccc(F)cc1	CAL PDZ FP-1 51.8
Brc1ccc(CSc2nnc(-c3ccco3)o2)cc1	none
CCOc1cc(/C=N\n2nnnc2N)ccc1O	none
CCOc1ccc(OCC)c(NC(=O)c2nnn(CC(=O)Nc3cc(C)cc(C)c3)c2N)c1	Rce1 inh active (no result: CAL PDZ FP-1)
COc1ccc(/C=C\c2cc(OC)c(OC)cc2CC[N+](C)(C)C)cc1OC	Rce1 inh active
Cc1nnsc1C(=O)N1CCCC(N2CCN(c3ccc(F)cc3)CC2)C1 (centres undefined)	none
O=C(NC(=S)NNC(=O)c1ccccc1O)c1ccc(F)cc1	ARNT TACC3 PPI 19
CC(=O)c1ccc(NC(=O)c2noc3c2CCC3)cc1	CAL PDZ FP-1 68.3 (no result: CAL PDZ FP-2)
COc1ccccc1CNC(=O)c1ccccc1NS(C)(=O)=O	none
Cc1ccc(C(=O)N/N=C/c2cn(Cc3ccccc3)c3ccccc23)cn1	none
O=[N+]([O-])c1ccc(Nc2ccc3ccccc3c2)nc1	none
O=C(COc1ccc(Cl)cc1)Nc1nnc(C2=COCCO2)o1	ARNT TACC3 PPI 47.0

Bioassay records from PubChem BioAssay.
